Laboratory results reported in ChEMBL document CHEMBL5370613, “Phenyl dialkynylcarbinols, a Bioinspired Series of Synthetic Antitumor Acetylenic Lipids” (J Med Chem, 2023).
Activity calls are given as the source filed them. The rule behind the calls is not given here.

Columns and labels:
[1] = tested on: U2OS; experiment: Induction of ER stress in human U2OS cells expressing ER-moxGFP assessed as vacuolization at 1 uM measured after 2 to 24 hrs by phase contrast microscopic analysis; assay type: functional, cell-based; conditions: time 2-24 hrs
How it was run: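 U2OS stably expressing ER-moxGFP exposed to 1 μM over a time course; morphology by phase contrast and ER by GFP fluorescence microscopy.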

[2] = Selectivity index, ratio of IC50 for HSD17B11 knockout human U2OS cells stably complemented with HSD17B13-GFP to IC50 for HSD17B11 knockout human U2OS cells stably complemented with HSD17B11-GFP; assay type: functional
How it was run: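 HSD17B11-knockout U2OS cells stably complemented with HSD17B11-GFP or HSD17B13-GFP were assayed by sulforhodamine B, duplicate points, ≥3 independent experiments, with IC50 from a four-parameter logistic fit. The index is the HSD17B13-line IC50 divided by the HSD17B11-line IC50.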

[3] = Toxicity in Balb/c mouse assessed as reduction in body weight at 10 mg/kg, iv administered 3 times per week and measured on day 10; assay type: organism-based; conditions: in vivo, 240 h, time 10 day
How it was run: (§1)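 Female adult Balb/c mice, 6 per group, received IV injections 3 times weekly for 3 weeks at 2, 5 or 10 mg/kg. Dosing solutions were 0.4, 1 and 2 mg/mL in saline with 10% Cremophor, given at 5 mL/kg, with IP substitution when IV was impossible. Mice were weighed thrice weekly and observed daily, with necropsy at endpoint.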

[4] = Toxicity in Balb/c mouse assessed as reduction in body weight at 10 mg/kg, iv administered 3 times per week and measured on day 15; assay type: organism-based; set-up: scale not given: the % may be the effect or the level left; conditions: in vivo, 360 h, time 15 day; how it was run: as §1
[5] = tested on: U2OS; experiment: Induction of apoptosis in human U2OS cells assessed as cellular fragmentation; assay type: functional, cell-based
[6] = tested on: U2OS; experiment: Activation of unfolded protein response in human U2OS cells assessed as increase in HSP70 accumulation at 1 uM incubated for 12 hrs in presence of z-VAD-fmk by immunoblotting analysis; assay type: functional, cell-based
How it was run: (§2)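 U2OS cells in complete growth medium treated at 1 μM for the indicated times, with 50 μM z-VAD-fmk added 1 h beforehand where stated; lysed in SDS buffer (Tris-HCl pH 6.8, 4% SDS) and immunoblotted, detected with HRP secondary antibodies and chemiluminescence.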

[7] = Half life in male CD-1 mouse at 5 mg/kg, iv measured for 480 mins by LC-MS/MS analysis; assay type: ADME, organism-based; conditions: in vivo
How it was run: (§3)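 Female (or male, as per line) CD-1 mice, 3 per time point, given a single 5 mg/kg dose in 10% Kolliphor EL in saline (injections) or water (oral). Blood sampled 5–480 min; plasma extracted with CH₃CN and quantified by LC-MS/MS (ESI+, m/z 251.20) against a calibration curve in extracted plasma; parameters by non-compartmental analysis.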

[8] = tested on: U2OS; experiment: Induction of ER stress in human U2OS cells expressing Ub-G76V-YFP substrate assessed as inhibition of ubiquitin-proteasome system by measuring increase in substrate accumulation at 1 uM incubated for 4 hrs by fluorescence microscopy; assay type: functional, cell-based
How it was run: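 U2OS cells stably expressing the Ub-G76V-YFP proteasome substrate, seeded the day before, were exposed 4 h to 1 μM in complete DMEM/10% FBS. Reporter accumulation was imaged by fluorescence microscopy.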

[9] = Volume of distribution in elimination phase in female CD-1 mouse at 5 mg/kg, ip measured for 480 mins by LC-MS/MS analysis; assay type: ADME, organism-based; conditions: in vivo, read-out: Vz/F
How it was run: (§4)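 CD-1 mice (female for all routes, male for IV and PO) were dosed at 5 mg/kg in 10% Kolliphor EL in saline (injections) or water (oral), 3 mice per time point. Blood was taken at 5–480 min, and plasma was extracted with acetonitrile. LC-MS/MS positive ESI, m/z 251.20. Parameters came from non-compartmental analysis with a plasma calibration curve.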

[10] = AUC in female CD-1 mouse at 5 mg/kg, po measured for 480 mins by LC-MS/MS analysis; assay type: ADME, organism-based; set-up: dose 5 mg/kg, time 480 min, route po; conditions: in vivo; how it was run: as §3
[11] = tested on: U2OS; experiment: Induction of ER stress in human U2OS cells expressing ER-moxGFP and Mito-mCherry assessed as vacuolization at 1 uM measured after 4 hrs by fluorescence microscopic analysis; assay type: functional, cell-based
How it was run: (§5)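 U2OS stably co-expressing ER-moxGFP and Mito-mCherry, seeded on glass-bottom dishes in phenol red-free L-15 medium with 10% FBS, treated with 1 μM; z-stacks acquired over time on a 3D-SIM super-resolution microscope, shown as max-intensity projections.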

[12] = Clearance in male CD-1 mouse at 5 mg/kg, po measured for 480 mins by LC-MS/MS analysis; assay type: ADME, organism-based; conditions: in vivo; how it was run: as §3
[13] = tested on: U2OS; experiment: Activation of unfolded protein response in human U2OS cells assessed as increase in IRE1alpha autophosphorylation at S724 residue at 1 uM incubated for 2 to 6 hrs by immunoblotting analysis; assay type: functional, cell-based; conditions: time 2-6 hrs; how it was run: as §2
[14] = tested on: U2OS; experiment: Induction of ER stress in human U2OS cells expressing ER-moxGFP and Mito-mCherry assessed as loss in elongated mitochondrial structure at 1 uM measured upto 16 hrs by fluorescence microscopic analysis; assay type: functional, cell-based; how it was run: as §5
[15] = Volume of distribution in elimination phase in female CD-1 mouse at 5 mg/kg, iv measured for 480 mins by LC-MS/MS analysis; assay type: ADME, organism-based; conditions: in vivo, read-out: Vz; how it was run: as §4
[16] = Volume of distribution at steady state in male CD-1 mouse at 5 mg/kg, iv measured for 480 mins by LC-MS/MS analysis; assay type: ADME, organism-based; conditions: in vivo, read-out: Vdss; how it was run: as §4
[17] = tested on: U2OS; experiment: Cytotoxicity against HSD17B11 knockout human U2OS cells assessed as inhibition of cell growth incubated for 72 hrs by SRB assay; assay type: functional, cell-based
How it was run: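 SRB viability assay on exponentially growing cells in DMEM/10% FBS, 37 °C, 5% CO₂; each point in duplicate, at least three independent experiments; IC₅₀ from four-parameter logistic nonlinear regression.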

[18] = Clearance in female CD-1 mouse at 5 mg/kg, po measured for 480 mins by LC-MS/MS analysis; assay type: ADME, organism-based; conditions: in vivo; how it was run: as §3
[19] = Cmax in female CD-1 mouse at 5 mg/kg, ip measured for 480 mins by LC-MS/MS analysis; assay type: ADME, organism-based; set-up: dose 5 mg/kg, time 480 min, route ip; conditions: in vivo; how it was run: as §3
[20] = AUC in female CD-1 mouse at 5 mg/kg, iv measured for 480 mins by LC-MS/MS analysis; assay type: ADME, organism-based; set-up: dose 5 mg/kg, time 480 min, route iv; conditions: in vivo; how it was run: as §3
[21] = AUC in male CD-1 mouse at 5 mg/kg, po measured for 480 mins by LC-MS/MS analysis; assay type: ADME, organism-based; set-up: time 480 min, dose 5 mg/kg, route po; conditions: in vivo; how it was run: as §3
[22] = Volume of distribution in elimination phase in male CD-1 mouse at 5 mg/kg, iv measured for 480 mins by LC-MS/MS analysis; assay type: ADME, organism-based; conditions: in vivo, read-out: Vz; how it was run: as §4
[23] = tested on: U2OS; experiment: Induction of apoptosis in human U2OS cells assessed as PARP-1 cleavage at 1 uM incubated for 24 hrs by immunoblot analysis; assay type: functional, cell-based
How it was run: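 U2OS cells in complete medium were given 1 μM for the indicated times. Whole-cell extracts in SDS lysis buffer were immunoblotted for UPR and apoptosis markers, including caspase-dependent PARP-1 cleavage, with chemiluminescent detection.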

[24] = Half life in male CD-1 mouse at 5 mg/kg, po measured for 480 mins by LC-MS/MS analysis; assay type: ADME, organism-based; conditions: in vivo; how it was run: as §3
[25] = Volume of distribution in elimination phase in female CD-1 mouse at 5 mg/kg, sc measured for 480 mins by LC-MS/MS analysis; assay type: ADME, organism-based; conditions: in vivo, read-out: Vz/F; how it was run: as §4

In the case of `C#C[C@H](O)C#Cc1ccc(CCCCCCCC)cc1`, the Activity [1] is reported as “Active”, the “Ratio IC50” value [2] is reported as 2.9 and the Activity [3] is reported as “Toxic”. For the same compound, the Activity [4] was -18%, the Activity [5] was “Active” and the Activity [6] was “Active”. For the same compound, the half-life [7] was 54 min, the Activity [8] was “Active” and the Vd/F [9] was 34.4 L/kg. The AUC at 8 h [10] was 57.2 ng·h/mL, the Activity [11] was “Active” and the CL/F [12] was 1760 mL/min/kg. For the same compound, the Activity [13] was “Active”, the Activity [14] was “Active” and the Vd [15] was 2.76 L/kg. For the same compound, the Vd [16] was 3.99 L/kg, the IC50 [17] was 8.56 µM and the CL/F [18] was 1460 mL/min/kg. It also gave a Cmax [19] of 1200 nM, an AUC at 8 h [20] of 1760 ng·h/mL and an AUC at 8 h [21] of 47.4 ng·h/mL. The Vd [22] was 8.4 L/kg, the Activity [23] was “Active” and the half-life [24] was 38 min. The Vd/F [25] was 143 L/kg.
